ChEMBL document CHEMBL5335790, “Design, synthesis and biological evaluation of novel 2,4-thiazolidinedione derivatives able to target the human BAG3 protein” (Eur J Med Chem, 2023)
Calls of active or inactive are those of the source. The calls are words filed in the database; no cut-off is given here.

Key:
HD-MB03 [1] = experiment: Sensitization of chemotherapy induced cytotoxicity against human HD-MB03 cells assessed as inhibition of cell growth at 2.5 uM incubated for 72 hrs in presence of 0.25 unit of vincristine, etoposide, cisplatin, cyclophosphamide by resazurin dye based analysis (reference value: 73.44 +/- 0.92%); assay type: functional
HD-MB03 [2] = experiment: Induction of apoptosis in human HD-MB03 cells assessed as cell shrinkage at 20 uM incubated for 24 hrs in presence of chloroquine by bright field imaging analysis; assay type: functional, cell-based
[3] = biological target: BAG family molecular chaperone regulator 3 (Homo sapiens, UniProt O95817); experiment: Binding affinity to CM4 sensorchip immobilized glycosylated C-terminal His tagged human BAG3 transfected in HEK293T cells assessed as dissociation constant by SPR analysis
Summary of the method: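 SPR single-cycle kinetics on CM4-immobilized HEK-293T-expressed BAG3-His. Increasing compound concentrations in PBS with 5% DMSO and 0.05% P20 were injected at 30 µL/min without regeneration between injections, with blank subtraction. Kd from steady-state analysis, reported as mean ± SEM and compared by Student t-test.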

HD-MB03 [4] = experiment: Sensitization of chemotherapy induced cytotoxicity against human HD-MB03 cells assessed as inhibition of cell growth at 1.25 uM incubated for 72 hrs in presence of 1 unit of vincristine, etoposide, cisplatin, cyclophosphamide by resazurin dye based analysis (reference value: 91.53 +/- 1.15%); assay type: functional
HD-MB03 [5] = experiment: Induction of cell cycle arrest in human HD-MB03 cells assessed as accumulation of cells at G1 phase at 10 uM incubated for 48 hrs by RNase/PI staining based cytofluorimetric analysis (reference value: 54.7%); assay type: functional
HD-MB03 [6] = experiment: Cytotoxicity against human HD-MB03 cells assessed as inhibition of cell growth at 5 uM incubated for 72 hrs by resazurin dye based analysis relative to control; assay type: functional
Summary of the method: (§1)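 Resazurin viability in HD-MB03 cells, 2000/well, single-agent arm of the 6x6 matrix. Inhibitor was added 24 h after seeding, in a 6-point 2-fold series, duplicates, two independent experiments. After 72 h exposure, resazurin was added at 44 µM final for 3 h at 37 °C and fluorescence read at 590 nm. Viability normalized to 1 µM bortezomib and 0.5% DMSO controls.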

HD-MB03 [7] = experiment: Induction of cell cycle arrest in human HD-MB03 cells assessed as accumulation of cells at G2/M phase at 10 uM incubated for 48 hrs by RNase/PI staining based cytofluorimetric analysis (reference value: 4.4%); assay type: functional
A549 = experiment: Antiproliferative activity against human A549 cells assessed as cell growth inhibition incubated for 72 hrs by resazurin dye based analysis; assay type: functional
Summary of the method: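 Cells seeded at 2000/well, treated 24 h later with compounds in a 6-point 2-fold dose series, duplicate wells, two independent experiments. After 72 h, resazurin was added at 44 µM final for 3 h at 37 °C and fluorescence was read at 590 nm. Viability was normalized to 1 µM bortezomib (positive) and 0.5% DMSO (negative) controls. GI50 is the mean ± SEM of dose-response curves.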

HD-MB03 [8] = experiment: Cytotoxicity against human HD-MB03 cells assessed as inhibition of cell growth at 2.5 uM incubated for 72 hrs by resazurin dye based analysis relative to control; assay type: functional; summary of the method: as §1

Chain of BAG family molecular chaperone regulator 3 (O95817 whole entry): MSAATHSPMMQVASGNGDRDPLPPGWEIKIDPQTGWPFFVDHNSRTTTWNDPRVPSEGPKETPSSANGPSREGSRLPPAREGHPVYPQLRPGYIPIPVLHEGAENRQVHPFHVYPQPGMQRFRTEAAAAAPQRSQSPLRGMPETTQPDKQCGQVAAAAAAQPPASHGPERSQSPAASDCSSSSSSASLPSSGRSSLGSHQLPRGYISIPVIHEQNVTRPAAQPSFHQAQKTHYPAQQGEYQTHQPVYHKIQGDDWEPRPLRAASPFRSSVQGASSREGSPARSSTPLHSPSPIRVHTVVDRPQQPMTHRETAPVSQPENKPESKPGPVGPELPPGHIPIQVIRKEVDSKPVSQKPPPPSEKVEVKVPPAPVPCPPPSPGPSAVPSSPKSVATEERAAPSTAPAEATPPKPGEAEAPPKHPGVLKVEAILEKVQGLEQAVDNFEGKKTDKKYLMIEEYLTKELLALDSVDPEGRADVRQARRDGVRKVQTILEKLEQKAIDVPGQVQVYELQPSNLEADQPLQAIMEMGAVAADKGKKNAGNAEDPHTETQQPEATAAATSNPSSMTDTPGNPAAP

Kd [3]: 45 µM
GI50 (A549): 28 µM
Structure (SMILES): CC(C(=O)N1CCOCC1)N1C(=O)S/C(=C\c2cccc(O)c2O)C1=O (racemic)
inhibition at 2.5 µM (HD-MB03 [1]): 69.9%
Activity (HD-MB03 [2]): Active
inhibition at 1.25 µM (HD-MB03 [4]): 93.1%
Activity (HD-MB03 [5]): 52.45%
inhibition at 5 µM (HD-MB03 [6]): 3%
Activity (HD-MB03 [7]): 6.11%
inhibition at 2.5 µM (HD-MB03 [8]): -8.3%
